Laboratory results from ChEMBL document CHEMBL5303300, “EUbOPEN Chemogenomics Library - Multiplex” (2023).
Values joined by “and” are separate entries in the source; they are usually repeats but may differ in a detail not shown here. Equal entries are not always repeated.

Tested on: U2OS
Assay: Multiplex assay against U2OS
Type: toxicity, cell-based
Details: human, number of replicates 2
Outline: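 Cells were classed with CellPathfinder machine-learning gating, first as Hoechst high-intensity objects or normal cells, then (normal cells) as healthy, pyknosed or fragmented nuclei, and finally (pyknosed cells) as mitotic or apoptotic. Staining of live cells at seeding used Hoechst33342, BioTracker Green Microtubule Cytoskeleton Dye, MitoTracker Red and Annexin V Alexa Fluor 680, with imaging on a CQ1 microscope at 37°C and 5% CO2 after compound addition. Tubulin, mitochondrial-mass and membrane-permeability phenotypes are per cents of healthy-nucleus cells.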

[1] = 12 h, 1 µM, compound concentration 1 uM
[2] = 12 h, 10 µM, compound concentration 10 uM
[3] = 24 h, 1 µM, compound concentration 1 uM
[4] = 24 h, 10 µM, compound concentration 10 uM
[5] = 48 h, 1 µM, compound concentration 1 uM
[6] = 48 h, 10 µM, compound concentration 10 uM

## CCN1CCN(Cc2ccc(C(=O)Nc3ccc(C)c(Oc4ccc5c(c4)CC(=O)N5)c3)cc2C(F)(F)F)CC1.Cl.Cl
[1]
  Population Apoptotic (%): 50%
  Population Healthy Nuclei (%): 82% and 64%
  Population Hoechst High Intensity Objects (%): 0% and 3%
  Population Membrane Permeable-Phenotype (%): 0%
  Population Mitochondria Different-Phenotype (%): 4% and 0%
  Population Mitotic Cells (%): 50%
  Population Normal (%): 100% and 96%
  Population Pyknosed Nuclei (%): 12% and 19%
  Population Tubulin-Different-Phenotype (%): 60% and 40%
[2]
  Population Apoptotic (%): 42% and 45%
  Population Fragmented Nuclei (%): 15% and 8%
  Population Healthy Nuclei (%): 57% and 69%
  Population Hoechst High Intensity Objects (%): 1% and 0%
  Population Membrane Permeable-Phenotype (%): 33% and 14%
  Population Mitochondria Different-Phenotype (%): 46%
  Population Mitotic Cells (%): 57% and 54%
  Population Normal (%): 98% and 100%
  Population Pyknosed Nuclei (%): 26% and 22%
  Population Tubulin-Different-Phenotype (%): 83% and 81%
[3]
  Population Apoptotic (%): 66% and 63%
  Population Fragmented Nuclei (%): 5% and 2%
  Population Healthy Nuclei (%): 71% and 81%
  Population Hoechst High Intensity Objects (%): 2% and 0%
  Population Membrane Permeable-Phenotype (%): 0%
  Population Mitochondria Different-Phenotype (%): 7% and 3%
  Population Mitotic Cells (%): 33% and 36%
  Population Normal (%): 97% and 100%
  Population Pyknosed Nuclei (%): 23% and 15%
  Population Tubulin-Different-Phenotype (%): 51% and 64%
[4]
  Population Apoptotic (%): 65% and 64%
  Population Fragmented Nuclei (%): 12% and 8%
  Population Healthy Nuclei (%): 54% and 64%
  Population Hoechst High Intensity Objects (%): 0%
  Population Membrane Permeable-Phenotype (%): 29% and 26%
  Population Mitochondria Different-Phenotype (%): 76% and 74%
  Population Mitotic Cells (%): 35%
  Population Normal (%): 100%
  Population Pyknosed Nuclei (%): 32% and 27%
  Population Tubulin-Different-Phenotype (%): 61% and 86%
[5]
  Population Apoptotic (%): 78% and 66%
  Population Fragmented Nuclei (%): 4% and 1%
  Population Healthy Nuclei (%): 72% and 85%
  Population Hoechst High Intensity Objects (%): 1% and 0%
  Population Membrane Permeable-Phenotype (%): 4% and 1%
  Population Mitochondria Different-Phenotype (%): 2% and 1%
  Population Mitotic Cells (%): 21% and 33%
  Population Normal (%): 98% and 99%
  Population Pyknosed Nuclei (%): 22% and 13%
  Population Tubulin-Different-Phenotype (%): 59% and 70%
[6]
  Population Apoptotic (%): 83% and 80%
  Population Fragmented Nuclei (%): 9% and 10%
  Population Healthy Nuclei (%): 29% and 49%
  Population Hoechst High Intensity Objects (%): 1% and 0%
  Population Membrane Permeable-Phenotype (%): 66% and 31%
  Population Mitochondria Different-Phenotype (%): 60% and 81%
  Population Mitotic Cells (%): 16% and 19%
  Population Normal (%): 98% and 99%
  Population Pyknosed Nuclei (%): 60% and 40%
  Population Tubulin-Different-Phenotype (%): 80% and 81%

## CCCNc1ccc2ncc(-c3ccncc3)n2n1
[1]
  Population Apoptotic (%): 60% and 74%
  Population Healthy Nuclei (%): 58% and 81%
  Population Hoechst High Intensity Objects (%): 0%
  Population Membrane Permeable-Phenotype (%): 11% and 2%
  Population Mitochondria Different-Phenotype (%): 11% and 0%
  Population Mitotic Cells (%): 40% and 25%
  Population Normal (%): 100%
  Population Pyknosed Nuclei (%): 17% and 14%
  Population Tubulin-Different-Phenotype (%): 76% and 86%
[2]
  Population Apoptotic (%): 81% and 78%
  Population Healthy Nuclei (%): 35% and 57%
  Population Hoechst High Intensity Objects (%): 0% and 1%
  Population Membrane Permeable-Phenotype (%): 6% and 8%
  Population Mitochondria Different-Phenotype (%): 6% and 3%
  Population Mitotic Cells (%): 18% and 22%
  Population Normal (%): 100% and 98%
  Population Pyknosed Nuclei (%): 24% and 33%
  Population Tubulin-Different-Phenotype (%): 68% and 60%
[3]
  Population Apoptotic (%): 66% and 87%
  Population Healthy Nuclei (%): 71% and 89%
  Population Hoechst High Intensity Objects (%): 0%
  Population Membrane Permeable-Phenotype (%): 10% and 3%
  Population Mitochondria Different-Phenotype (%): 3% and 1%
  Population Mitotic Cells (%): 33% and 12%
  Population Normal (%): 100% and 99%
  Population Pyknosed Nuclei (%): 7%
  Population Tubulin-Different-Phenotype (%): 76% and 88%
[4]
  Population Apoptotic (%): 78% and 90%
  Population Healthy Nuclei (%): 26% and 53%
  Population Hoechst High Intensity Objects (%): 0% and 2%
  Population Membrane Permeable-Phenotype (%): 16% and 7%
  Population Mitochondria Different-Phenotype (%): 8% and 7%
  Population Mitotic Cells (%): 21% and 9%
  Population Normal (%): 100% and 97%
  Population Pyknosed Nuclei (%): 31% and 33%
  Population Tubulin-Different-Phenotype (%): 66% and 69%
[5]
  Population Apoptotic (%): 57% and 66%
  Population Healthy Nuclei (%): 71% and 88%
  Population Hoechst High Intensity Objects (%): 0%
  Population Membrane Permeable-Phenotype (%): 6% and 3%
  Population Mitochondria Different-Phenotype (%): 6% and 2%
  Population Mitotic Cells (%): 42% and 33%
  Population Normal (%): 100%
  Population Pyknosed Nuclei (%): 11% and 7%
  Population Tubulin-Different-Phenotype (%): 69% and 86%
[6]
  Population Apoptotic (%): 81% and 78%
  Population Healthy Nuclei (%): 23% and 37%
  Population Hoechst High Intensity Objects (%): 0% and 1%
  Population Mitochondria Different-Phenotype (%): 23% and 8%
  Population Mitotic Cells (%): 18% and 21%
  Population Normal (%): 100% and 98%
  Population Pyknosed Nuclei (%): 29% and 51%
  Population Tubulin-Different-Phenotype (%): 46% and 62%

## CN(C)CC#Cc1ccc2[nH]c3c(c2c1)-c1nc(N)ncc1CCC3
[1]
  Population Apoptotic (%): 100% and 38%
  Population Fragmented Nuclei (%): 30% and 13%
  Population Healthy Nuclei (%): 61% and 68%
  Population Hoechst High Intensity Objects (%): 3% and 0%
  Population Membrane Permeable-Phenotype (%): 5% and 1%
  Population Mitochondria Different-Phenotype (%): 2% and 1%
  Population Normal (%): 96% and 99%
  Population Pyknosed Nuclei (%): 7% and 17%
  Population Tubulin-Different-Phenotype (%): 61% and 84%
[2]
  Population Apoptotic (%): 50% and 17%
  Population Healthy Nuclei (%): 33% and 56%
  Population Hoechst High Intensity Objects (%): 0%
  Population Membrane Permeable-Phenotype (%): 10% and 5%
  Population Mitochondria Different-Phenotype (%): 0% and 4%
  Population Mitotic Cells (%): 50% and 82%
  Population Normal (%): 100% and 99%
  Population Tubulin-Different-Phenotype (%): 20% and 47%
[3]
  Population Apoptotic (%): 75% and 53%
  Population Fragmented Nuclei (%): 30% and 17%
  Population Healthy Nuclei (%): 57% and 58%
  Population Hoechst High Intensity Objects (%): 1% and 0%
  Population Membrane Permeable-Phenotype (%): 0% and 3%
  Population Mitochondria Different-Phenotype (%): 0% and 1%
  Population Mitotic Cells (%): 25% and 46%
  Population Normal (%): 98% and 99%
  Population Pyknosed Nuclei (%): 12% and 23%
  Population Tubulin-Different-Phenotype (%): 58% and 82%
[4]
  Population Apoptotic (%): 66% and 24%
  Population Healthy Nuclei (%): 31% and 39%
  Population Hoechst High Intensity Objects (%): 0%
  Population Membrane Permeable-Phenotype (%): 27% and 15%
  Population Mitochondria Different-Phenotype (%): 9% and 4%
  Population Mitotic Cells (%): 33% and 75%
  Population Normal (%): 100% and 99%
  Population Tubulin-Different-Phenotype (%): 45% and 49%
[5]
  Population Apoptotic (%): 45% and 69%
  Population Fragmented Nuclei (%): 37% and 13%
  Population Healthy Nuclei (%): 52% and 69%
  Population Hoechst High Intensity Objects (%): 0%
  Population Membrane Permeable-Phenotype (%): 7% and 3%
  Population Mitochondria Different-Phenotype (%): 5% and 0%
  Population Mitotic Cells (%): 54% and 30%
  Population Normal (%): 99% and 100%
  Population Pyknosed Nuclei (%): 11% and 17%
  Population Tubulin-Different-Phenotype (%): 67% and 77%
[6]
  Population Apoptotic (%): 50%
  Population Healthy Nuclei (%): 19% and 48%
  Population Hoechst High Intensity Objects (%): 0%
  Population Membrane Permeable-Phenotype (%): 20% and 28%
  Population Mitochondria Different-Phenotype (%): 0% and 2%
  Population Mitotic Cells (%): 50% and 49%
  Population Normal (%): 100% and 99%
  Population Tubulin-Different-Phenotype (%): 20% and 45%
